Assay results taken from ChEMBL document CHEMBL1131218, “Antineoplastic agents. 379. Synthesis of phenstatin phosphate” (J Med Chem, 1998).
Converted amounts (≈) assume the structure as drawn.

What was measured:
[1] = Concentration to inhibit 50% of tubulin polymerization from bovine brain; design: species or system Bos taurus
Procedure, shortened: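 Purified, electrophoretically homogeneous bovine brain tubulin at 1.0 mg/mL (10 μM) in 0.8 M monosodium glutamate pH 6.6 with 4% (v/v) DMSO and varying drug concentrations. Preincubated 15 min at 30 °C, chilled on ice, then GTP added (0.4 mM final). Assembly started by a jump from 0 to 30 °C and followed by turbidity. IC50 taken from extent of assembly at 20 min. Active compounds run in at least three independent experiments.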

Bos taurus = organism: Bos taurus; experiment: Percentage inhibition of colchicine binding to tubulin by compound was evaluated; design: concentration or dose not given beside the values; settings: concentration not given here
[2] = system: Panel NCI-60 (60 carcinoma cell lines); experiment: The compound was tested for the concentration for 50% growth inhibition of NCI 60 cell line human tumor screen expressed in 10e-8 M; assay type: functional
Procedure, shortened: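 NCI 60-cell-line screen, run in triplicate. Compounds tested in three concentration ranges (top 10⁻⁵, 10⁻⁶ and 10⁻⁷ M), each with five 10-fold dilutions. The mean panel GI50 across lines is reported with SD.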

P388 = experiment: The compound was tested for the concentration to inhibit 50% of leukemia P388 cell lines.; assay type: functional; settings: Mus musculus
Tubulin = Tubulin (Bos taurus, UniProt Q6B856+Q862L2+Q862F3); experiment: The compound was tested for the concentration to inhibit 50% of tubulin polymerization.; assay type: protein assay
Procedure, shortened: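 Purified bovine brain tubulin at 1.0 mg/mL (10 μM) in 0.8 M monosodium glutamate pH 6.6 with 4% DMSO. Drug was preincubated with tubulin for 15 min at 30 °C, then chilled. GTP was added to 0.4 mM and assembly started by a jump from 0 to 30 °C, followed by spectrophotometer.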

NCI-H460 = experiment: The compound was tested for the concentration to inhibit 50% lung-NSC NCI-H460 cell lines.; assay type: functional; settings: Homo sapiens
A498 = experiment: The compound was tested for the concentration to inhibit 50% of renal A498 cell lines.; assay type: functional; settings: Homo sapiens
KM-20L2 = experiment: The compound was tested for the concentration to inhibit 50% of colon KM20L2 cell lines.; assay type: functional; settings: Homo sapiens
SK-MEL-5 = experiment: The compound was tested for the concentration to inhibit 50% of melanoma SK-MEL-5 cell lines.; assay type: functional; settings: Homo sapiens
OVCAR = experiment: The compound was tested for the concentration to inhibit 50% of ovarian OVCAR cell lines.; assay type: functional; settings: Homo sapiens
SF-295 = experiment: The compound was tested for the concentration to inhibit 50% of CNS SF-295 cell lines.; assay type: functional; settings: Homo sapiens

| Compound | IC50 [1] | inhibition (Bos taurus) | GI50 [2] | other results |
| --- | --- | --- | --- | --- |
| COc1cc(C(=O)c2cc(C)cc(C)c2)cc(OC)c1OC | 11 µM | 7% | 3.48 µM |  |
| COc1ccc(/C=C\c2cc(OC)c(OC)c(OC)c2)cc1OP(=O)([O-])[O-].[Na+].[Na+] [FOSBRETABULIN DISODIUM] |  | 4% |  | GI50 (P388): 0.0004 µg/mL; IC50 (Tubulin): > 80 µM; GI50 (NCI-H460): 0.029 µg/mL; GI50 (A498): 0.041 µg/mL; GI50 (KM-20L2): 0.34 µg/mL; GI50 (SK-MEL-5): 0.041 µg/mL; GI50 (OVCAR): 0.023 µg/mL; GI50 (SF-295): 0.036 µg/mL |
| COc1ccc(CCc2cc(OC)c(OC)c(OC)c2)cc1 | 3.2 µM | 54% |  |  |
| COc1ccc(Cc2cc(OC)c(OC)c(OC)c2)cc1O | 3.3 µM | 65% |  |  |
| COc1cc(C(=O)c2cc(F)cc(F)c2)cc(OC)c1OC | 39 µM | 0% | 4.94 µM |  |
| COc1ccc(/C=C\c2cc(OC)c(OC)c(OC)c2)cc1O |  | 97% |  |  |
| COc1ccc(C(=O)c2cc(OC)c(OC)c(OC)c2)cc1OC | 15 µM | 1% | 5.11 µM |  |
| COc1ccc(C(=O)c2cc(OC)c(OC)c(OC)c2)cc1OC(C)=O |  | 71% |  | IC50 (Tubulin): 3.5 µM |
| COc1ccc(/C=C\c2cc(OC)c(OC)c(OC)c2)cc1 |  | 97% |  | IC50 (Tubulin): 1.3 µM |
| COc1cc(C(=O)c2cc(Cl)cc(Cl)c2)cc(OC)c1OC | 36 µM | 1% | 5.12 µM |  |
| COc1ccc(C(=O)c2cc(OC)c(OC)c(OC)c2)cc1OP(=O)([O-])O.[Na+] |  | 37% |  | GI50 (P388): < 0.001 µg/mL; IC50 (Tubulin): 21 µM; GI50 (NCI-H460): 0.035 µg/mL; GI50 (A498): 0.05 µg/mL; GI50 (KM-20L2): 0.27 µg/mL; GI50 (SK-MEL-5): 0.0047 µg/mL; GI50 (OVCAR): 0.0025 µg/mL; GI50 (SF-295): 0.012 µg/mL |
| COc1ccc(Cc2cc(OC)c(OC)c(OC)c2)cc1 | 4.4 µM | 56% |  |  |
| COc1ccc(CCc2cc(OC)c(OC)c(OC)c2)cc1O | 2.1 µM | 77% |  |  |
| COc1cc(OC)cc(C(=O)c2cc(OC)c(OC)c(OC)c2)c1 | 3.6 µM | 58% | 0.543 µM |  |
| COc1ccc(C(=O)c2cc(OC)c(OC)c(OC)c2)cc1O [PHENSTATIN] | 1 µM | 86% | 0.0601 µM | GI50 (P388): 0.0033 µg/mL (≈ 0.0104 µM); GI50 (NCI-H460): 0.0057 µg/mL (≈ 0.0179 µM); GI50 (A498): 0.38 µg/mL (≈ 1.19 µM); GI50 (KM-20L2): 0.04 µg/mL (≈ 0.126 µM); GI50 (SK-MEL-5): 0.0038 µg/mL (≈ 0.0119 µM); GI50 (OVCAR): 0.0023 µg/mL (≈ 0.00723 µM); GI50 (SF-295): 0.052 µg/mL (≈ 0.163 µM) |
| COc1cc(C(=O)c2ccc3c(c2)OCO3)cc(OC)c1OC | 15 µM | 0% | 2.7 µM |  |
